An excerpt weighted towards active compounds, which were near 2.8% of everything screened.
T cruzi repl – inhibitors of intracellular T. cruzi growth, primary screen, luminescence, NIH3T3 host cells; T. cruzi beta-gal in NIH3T3, 90 h; inhibition, % (concentration not given with the values); actives 1.4% (n = 300,000); AID 1885, 2009;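 active means mean inhibition across valid replicates above about 55%, limit read from the data; inconclusive means mean below that limit but half or more replicates reach it; inactive means mean below it, under half of replicates reach it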;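 further: signal also drops with host cell toxicity which is not excluded here; 0% = plate median of DMSO wells and 100% = zero luminescence signal; higher percent means less beta-gal luminescence so fewer parasites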
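Read-out: Parasite load inhibition, % | Test system: Mouse NIH/3T3 fibroblasts infected with β-gal-expressing T. cruzi Tulahuen C4 | Amount: 5,000 cells/well | Medium: DMEM, 2% fetal bovine serum | Signal: GalScreen β-gal luminescence, detergent lysis, 60 min | Timing: 3 h attach, ≥90 h co-culture | Also added: Tulahuen C4 trypomastigotes, 5000/well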
pCIP destab – p/CIP-EGFP fusion destabilizers, primary screen, fluorescence, F442A cells | Q05BA5 | 16 h | decrease of EGFP signal, % at 10 µM | actives 0.01% (n = 290,000) | AID 1984, 2009;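 active means EGFP signal decrease of at least 30% at 10 µM or well 3 SD below plate mean, unless failing retest; inactive means the rest, including hits failing retest or dose response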
PP1 counter – PP1-alpha phosphatase inhibitors, primary screen, counter-screen for PP5 inhibitor project, biochemical, fluorescence, OMFP substrate, single point. actives 0.9% (n = 320,000). Serine/threonine-protein phosphatase PP1-alpha catalytic subunit (Homo sapiens), P62136. inhibition, % at 6.7 µM. purified PP1alpha. AID 2235, 2010;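 active means inhibition above the mean inhibition of all tested compounds plus 3 SD, computed separately for each screening campaign, cut at about 15% in these data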
AI-2 QS mod – Vibrio harveyi AI-2 quorum sensing modulators, primary screen, JMH597 strain, luminescence/OD600 ratio; Vibrio harveyi JMH597 AI-2 luminescence/OD600 ratio, 9 h; active compounds read low; strain lacks LuxN and CqsS sensors; 0 = neutral-control median; activity change, % at 7.5 µM; actives 0.4% (n = 300,000); AID 2094, 2009; in the data active means activity change below about -75%, passing the limit was not always enough; inconclusive means no clear call, values can overlap the other calls;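 further: luminescence divided by OD600 gain over 9 h not by final OD600 alone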
UBC13 inh – UBC13 polyubiquitin chain formation inhibitors, primary screen, biochemical, TR-FRET, uHTS; inhibition, % at 20 µM; actives 0.47% (n = 330,000); in the data active means inhibition above about 45%, passing the limit was not always enough; inconclusive means no clear call, values can overlap the other calls
* marks the source's active call; other numbers are inactive results; ? = inconclusive; . = no result given.

SMILES | T cruzi repl | pCIP destab | PP1 counter | AI-2 QS mod | UBC13 inh
Nc1ccccc1Nc1cc(-c2cccc(Cl)c2)nn1-c1ccccc1 | 57* | 8 | 3 | 16 | 13
CCCNCC1C(Oc2ccc(Cl)cc2Cl)C(=O)N1c1cccc(C)c1C (stereo unspecified) | 62* | 1 | 6 | 13 | 20
CCc1ccc(-c2cc(C(F)(F)F)n3nc(C(=O)Nc4c(C)nn(Cc5ccccc5C)c4C)cc3n2)s1 | 59* | 2 | -1 | 2 | ?
C/C(=C\C(=O)OCCCCCCCCC(=O)O)C[C@@H]1OC[C@H](C[C@@H]2O[C@H]2[C@@H](C)[C@H](C)O)[C@@H](O)[C@H]1O | -3 | . | 8 | -173* | 4
CCCC1=NN2C(=N)/C(=C\c3ccc(SCc4ccco4)o3)C(=O)N=C2S1 | -10 | -53 | 43* | 44 | -32
COc1ccc(/C=N/NC(=O)c2nn(-c3ccc(Cl)cc3)c(=O)c3c(N)scc23)cc1 | -8 | -8 | 17* | 12 | -35
Cc1ccc(S(=O)(=O)NC(=O)NC(=O)N(C)S(=O)(=O)c2ccc(C)cc2)cc1 | -15 | -2 | -3 | 21 | 2
Cc1cc(C)cc(OCC(=O)OCC(=O)NC2CCCCCC2)c1 | . | . | 8 | . | 11
O=C(c1ccc([N+](=O)[O-])o1)N1CCc2ccccc2C1 | 57* | -9 | -4 | 0 | -4
CSC(=S)N/N=C/c1ccccc1 | -25 | -7 | -4 | 9 | 14
CCn1c(C)c(/C=N/Nc2nc3ccccc3s2)c2ccccc21 | 69* | -15 | 0 | 40 | 2
Cc1ccc(NC(=O)NCC2CCN(Cc3cccc(Cl)c3)CC2)cc1Cl | 62* | 1 | 3 | 24 | 31
O=C(COc1ccccc1)Nc1nnc(-c2ccc(Cl)s2)o1 | -3 | -10 | 19* | -87* | -13
O=C1CN(C(=O)COc2ccc(Cl)c(Cl)c2)c2ccccc2N1 | . | . | . | . | 6
CCCCCCC1CC(C)(C(=O)CNc2nncs2)OC1=O (stereo unspecified) | 62* | -6 | -1 | -76* | -3
CCOc1ccc(OCC)c(NC(=O)CN2CCN(c3cc(C)ccc3C)CC2)c1 | 70* | -12 | 3 | 17 | -2
O=C(Nc1ccc(S(=O)(=O)Nc2ncccn2)cc1)c1cccc(Br)c1 | 4 | -9 | . | 1 | 0
COc1cc(OC)cc(C(=O)NNC(=O)CN2C(=O)NC3(CCCC3)C2=O)c1 | . | . | -2 | . | 7
Cc1ccc(NC(=O)c2nnn(CC(=O)Nc3ccc4c(c3)OCO4)c2N)cc1C | 10 | -5 | 9 | 12 | -6
Cc1nn(C)c(C)c1NC(=O)CSc1nc(-c2ccccc2Cl)nc2c1cnn2-c1ccccc1 | 3 | 7 | 16* | 35 | 30
Cc1ccc(C)c(Cc2c(C)nc3c(C(=O)NCc4ccc5c(c4)OCO5)cnn3c2C)c1 | 68* | -1 | 0 | 3 | 18
CC1CCCCC1NC(=O)CSc1nnc(CC(=O)Nc2ccccc2F)n1C (stereo unspecified) | 3 | -5 | -1 | 23 | 2
CCN(CC)S(=O)(=O)c1cccc(-c2nnc(SCCCC(=O)c3ccc(F)cc3)o2)c1 | 60* | 0 | 2 | 18 | -4
CC1=C(C)/C(=N\OS(=O)(=O)c2ccccc2)C=CC1=O | 55* | 1 | -3 | ? | -12
CCOC(=O)c1c(C)[nH]c(C(=O)CSc2nnc(Nc3ccccc3F)s2)c1C | 7 | -11 | 17* | 20 | -16
SMILES | T cruzi repl | pCIP destab | PP1 counter | AI-2 QS mod | UBC13 inh
O=C1C2C3C=CC(C3)C2C(=O)N1c1ccc(N2CCN(c3ccccn3)CC2)c([N+](=O)[O-])c1 (stereo unspecified) | 17 | -10 | -3 | 5 | -4
COC(=O)[C@H](Cc1ccccc1)NC(=O)O[C@@H]1C(=O)c2cc(OC)ccc2O[C@H]1c1ccc(OC)c(Br)c1 | -26 | 10 | 0 | 11 | 32
CC(C)CNC(=O)c1ccc2c(c1)C(=O)N(Cc1ccco1)C2=O | -3 | -9 | 2 | 4 | -9
O=C(CCl)Nc1ccc(-c2ccccc2)cc1 | 61* | -2 | -1 | -14 | 10
O=S(=O)(Nc1ccc(S(=O)(=O)Nc2ccccc2)cc1)c1ccccc1 | 7 | -2 | -6 | 16 | -14
CN(C)CCCN(C(=O)c1ccc(S(=O)(=O)N2CCc3ccccc32)cc1)c1nc2c(Cl)cccc2s1 | 55* | -1 | 8 | 20 | 15
O=C(O)c1ccc(N/N=C/C2=Cc3ccccc3OC2)cc1 | -9 | -3 | 4 | -91* | -13
Cc1ccccc1Nc1c(-c2ccc(N3CCOCC3)cc2)nc2cnccn12 | 13 | -18 | -1 | 10 | 0
CC(C)(C)NC(=O)CN(CC1CCCO1)C(=O)CNS(=O)(=O)c1ccc(F)cc1 (stereo unspecified) | -6 | -16 | 3 | 16 | -5
COc1ccc2[nH]c(C)c(CCN(Cc3cccs3)C(=S)Nc3cccc(F)c3)c2c1 | 63* | -14 | 1 | 3 | -16
CCCCCn1c(SCc2ccncc2)nc2cc(C(=O)NCc3ccco3)ccc2c1=O | 28 | -10 | 16* | 11 | -8
C=C(C)c1cccc(C(C)(C)NC(=O)N2CCCC2)c1 | 4 | 8 | 2 | 15 | 1
Nc1ncc(Br)cc1S(=O)(=O)Nc1ccccc1F | -4 | 14 | -5 | -5 | -1
Cc1c(Cl)cccc1NC(=O)CN1CCC(C(O)(c2ccccc2)c2ccccc2)CC1 | 62* | -8 | 1 | 24 | 8
CC1=CC(=C(C#N)c2nc3ccccc3s2)C=C(C)N1Cc1ccco1 | 64* | -25 | -2 | 1 | -8
CC(C)Cn1c(N)c(C(=O)CSc2nc3ccccc3c(=O)n2CCCN2CCOCC2)c(=O)n(C)c1=O | 55* | -5 | -1 | 13 | 8
O=C(Cn1cnc2c(OCc3ccccc3)ncnc21)N[C@H](CO)Cc1cc2ccccc2[nH]1 | . | . | . | . | 16
Cc1ccc2sc(N(CCCN(C)C)C(=O)c3ccc(S(=O)(=O)N(C)Cc4ccccc4)cc3)nc2c1C | 60* | . | 17* | -8 | 39
CCOC(=O)C1=C(COC(=O)c2cccc(Br)c2)NC(=O)NC1C (stereo unspecified) | 6 | . | -4 | 13 | 1
CCOC(=O)c1ccc(NC(=O)C(C)N2C(=O)c3ccccc3C2=O)cc1 (stereo unspecified) | -13 | 7 | -1 | 21 | 7
Cc1ccc(C)c(N(CC(=O)NC2CCCC2)C(=O)c2cc3cc4cc(C)ccc4nc3s2)c1 | 6 | -2 | -5 | 10 | -13
COc1ccc(S(=O)(=O)N(C)CC(=O)NCc2ccccn2)cc1 | -4 | -16 | -4 | 23 | -2

Screening results (PubChem BioAssay)
